In ChEMBL document CHEMBL2074359, “Structural requirements for determining the substrate affinity of peptide transporters PEPT1 and PEPT2” (Pflugers Arch, 2000):
Peptide text beside a SMILES is read from it.

Tests used:
[1] = target: T1, Solute carrier family 15 member 2 (Rattus norvegicus, UniProt Q63424); experiment: TP_TRANSPORTER: inhibition of Gly-Sar uptake in PEPT2-expressing LLC-PK1 cells; assay type: functional, cell-based
T1 sequence (Q63424 whole entry): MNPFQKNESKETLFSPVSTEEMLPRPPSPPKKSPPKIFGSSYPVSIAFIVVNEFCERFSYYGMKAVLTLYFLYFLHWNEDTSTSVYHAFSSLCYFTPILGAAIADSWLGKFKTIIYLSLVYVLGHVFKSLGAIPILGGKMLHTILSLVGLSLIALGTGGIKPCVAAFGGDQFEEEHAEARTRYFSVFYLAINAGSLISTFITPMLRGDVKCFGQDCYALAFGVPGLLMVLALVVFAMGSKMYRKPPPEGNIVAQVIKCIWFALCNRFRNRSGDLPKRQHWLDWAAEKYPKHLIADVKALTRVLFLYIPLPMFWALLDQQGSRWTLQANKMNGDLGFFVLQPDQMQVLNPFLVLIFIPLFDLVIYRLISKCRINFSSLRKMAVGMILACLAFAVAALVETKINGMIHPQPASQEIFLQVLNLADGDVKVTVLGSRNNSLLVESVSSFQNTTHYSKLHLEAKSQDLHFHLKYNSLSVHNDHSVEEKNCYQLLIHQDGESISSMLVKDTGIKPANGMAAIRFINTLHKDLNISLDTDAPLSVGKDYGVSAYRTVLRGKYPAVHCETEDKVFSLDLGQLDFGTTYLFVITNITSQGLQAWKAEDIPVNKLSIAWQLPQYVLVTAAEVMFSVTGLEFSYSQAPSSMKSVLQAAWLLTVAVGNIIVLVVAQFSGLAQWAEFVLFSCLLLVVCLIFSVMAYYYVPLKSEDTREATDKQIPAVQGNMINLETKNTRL
How it was run: (§1)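 LLC-PK1 cells stably carrying rat PEPT2 cDNA, grown 6 days in DMEM with 10% FBS. Monolayers were incubated 15 min at 37°C with [14C]glycylsarcosine (20 µM, pH 6.0) alone or with inhibitor, mostly 1–10000 µM. Uptake was normalized to Bradford protein, with control as 100%. IC50 came from nonlinear regression and Ki from Cheng–Prusoff. Two monolayers per concentration, four for control.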

[2] = target: T2, Solute carrier family 15 member 1 (Rattus norvegicus, UniProt P51574); experiment: TP_TRANSPORTER: inhibition of Gly-Sar uptake in PEPT1-expressing LLC-PK1 cells; assay type: functional, cell-based
T2 sequence (P51574 whole entry): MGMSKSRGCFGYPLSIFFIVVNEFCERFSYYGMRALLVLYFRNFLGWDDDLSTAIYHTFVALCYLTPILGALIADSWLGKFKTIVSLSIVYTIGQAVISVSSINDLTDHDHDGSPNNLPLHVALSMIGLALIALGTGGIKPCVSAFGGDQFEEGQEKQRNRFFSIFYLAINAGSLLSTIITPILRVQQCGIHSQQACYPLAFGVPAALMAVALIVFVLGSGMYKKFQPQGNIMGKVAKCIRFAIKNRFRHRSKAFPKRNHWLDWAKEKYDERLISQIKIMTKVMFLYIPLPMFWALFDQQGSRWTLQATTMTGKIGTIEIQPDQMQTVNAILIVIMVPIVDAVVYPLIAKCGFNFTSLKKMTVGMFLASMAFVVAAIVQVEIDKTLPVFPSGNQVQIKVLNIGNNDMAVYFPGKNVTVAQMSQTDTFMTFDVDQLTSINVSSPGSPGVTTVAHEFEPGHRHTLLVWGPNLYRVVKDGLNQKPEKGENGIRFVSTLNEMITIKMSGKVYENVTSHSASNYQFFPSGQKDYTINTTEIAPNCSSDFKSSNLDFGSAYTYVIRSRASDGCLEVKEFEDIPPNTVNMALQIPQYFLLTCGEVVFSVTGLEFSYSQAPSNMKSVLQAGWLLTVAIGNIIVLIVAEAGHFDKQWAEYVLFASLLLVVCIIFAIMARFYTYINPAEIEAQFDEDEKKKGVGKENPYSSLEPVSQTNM
How it was run: as §1, with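 “PEPT1” for “PEPT2”, “10–20000” for “1–10000”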

SMILES: NCC(=O)N[C@@H](Cc1c[nH]c2ccccc12)C(=O)O (H-Gly-Trp-OH)
- Ki [1]: 7 µM
- Ki [2]: 1400 µM

SMILES: CC(C)C[C@H](NC(=O)CN)C(=O)N[C@@H](Cc1ccc(O)cc1)C(=O)O (H-Gly-Leu-Tyr-OH)
- Ki [1]: 8 µM
- Ki [2]: 190 µM

SMILES: CC(C)C[C@H](NC(=O)CN)C(=O)O
- Ki [1]: 6 µM
- Ki [2]: 110 µM

SMILES: NCCCCCCCC(=O)O
- Ki [1]: 7900 µM
- Ki [2]: 4400 µM

SMILES: CC(C)C[C@H](NC(=O)[C@@H](O)[C@H](N)Cc1ccccc1)C(=O)O [UBENIMEX]
- Ki [1]: 18 µM
- Ki [2]: 1500 µM

SMILES: NCCCC[C@H](N)C(=O)NCC(=O)O (H-Lys-Gly-OH)
- Ki [1]: 21 µM
- Ki [2]: 910 µM

SMILES: NCC(=O)N[C@@H](Cc1ccccc1)C(=O)O (H-Gly-Phe-OH)
- Ki [1]: 8 µM
- Ki [2]: 170 µM

SMILES: NCC(=O)NCC(=O)O (H-Gly-Gly-OH)
- Ki [1]: 42 µM
- Ki [2]: 860 µM

SMILES: NCCCC[C@H](NC(=O)[C@@H](N)CCCCN)C(=O)O
- Ki [1]: 96 µM
- Ki [2]: 8000 µM

SMILES: NCC(=O)N[C@@H](Cc1c[nH]cn1)C(=O)O (H-Gly-His-OH)
- Ki [1]: 39 µM
- Ki [2]: 1400 µM

SMILES: C[C@H](N)C(=O)Nc1ccc([N+](=O)[O-])cc1
- Ki [1]: 29 µM
- Ki [2]: 61 µM

SMILES: NCC(=O)NCC(=O)N[C@@H](Cc1ccccc1)C(=O)O (H-Gly-Gly-Phe-OH)
- Ki [1]: 29 µM
- Ki [2]: 610 µM

SMILES: NCCCC[C@H](NC(=O)CN)C(=O)O (H-Gly-Lys-OH)
- Ki [1]: 210 µM
- Ki [2]: 2200 µM

SMILES: NCC(=O)N[C@@H](CC(=O)O)C(=O)O (H-Gly-Asp-OH)
- Ki [1]: 60 µM
- Ki [2]: 300 µM

SMILES: N[C@@H](CC(=O)O)C(=O)N[C@@H](CC(=O)O)C(=O)O (H-Asp-Asp-OH)
- Ki [1]: 150 µM
- Ki [2]: 990 µM

SMILES: N[C@@H](CC(=O)NCC(=O)O)C(=O)O
- Ki [1]: 28000 µM
- Ki [2]: > 50000 µM

SMILES: NCC(=O)CCC(=O)O [AMINOLEVULINIC ACID]
- Ki [1]: 230 µM
- Ki [2]: 2200 µM

SMILES: CNCC(=O)NCC(=O)O
- Ki [1]: 2200 µM
- Ki [2]: 13000 µM

SMILES: N[C@@H](Cc1ccccc1)C(=O)NCC(=O)O (H-Phe-Gly-OH)
- Ki [1]: 7 µM
- Ki [2]: 220 µM

SMILES: O=C(O)CNC(=O)[C@@H]1CCCN1 (H-Pro-Gly-OH)
- Ki [1]: 2000 µM
- Ki [2]: 13000 µM

SMILES: NCC(=O)N[C@@H](CC(N)=O)C(=O)O (H-Gly-Asn-OH)
- Ki [1]: 22 µM
- Ki [2]: 270 µM

SMILES: CSCC[C@H](N)C(=O)N[C@@H](C)C(=O)O (H-Met-Ala-OH)
- Ki [1]: 17 µM
- Ki [2]: 150 µM

SMILES: N[C@@H](CC(=O)O)C(=O)NCC(=O)O (H-Asp-Gly-OH)
- Ki [1]: 46 µM
- Ki [2]: 830 µM

SMILES: CSCC[C@H](NC=O)C(=O)N[C@@H](C)C(=O)O (HELM PEPTIDE1{[O=C[*:2]].M.A}$$$$V2.0)
- Ki [1]: 10000 µM
- Ki [2]: 24000 µM

SMILES: NCC(=O)NCC(=O)NCC(=O)O [GLYCYLGLYCYLGLYCINE]
- Ki [1]: 160 µM
- Ki [2]: 1300 µM

SMILES: NCCC(=O)N[C@@H](Cc1cnc[nH]1)C(=O)O [CARNOSINE]
- Ki [1]: 66 µM
- Ki [2]: 8000 µM

SMILES: NCC(=O)N[C@@H](Cc1ccc(O)cc1)C(=O)O (H-Gly-Tyr-OH)
- Ki [1]: 14 µM
- Ki [2]: 210 µM
